# ChEMBL document CHEMBL5678808, “Human target validation of phosphoinositide 3-kinase (PI3K)β: effects on platelets and insulin sensitivity, using AZD6482 a novel PI3Kβ inhibitor” (J Thromb Haemost, 2012)
# pIC50: −log10 of the molar value. Activity calls are given as the source filed them. No cut-off for these calls is given here.
# Assays:
# Homo sapiens [1] = species on record: Homo sapiens; experiment: Inhibition of PI3Kalpha/beta/gamma/delta in human platelet rich plasma assessed as reduction in collagen-induced platelet aggregation at 5 uM preincubated for 10 mins followed by collagen addition and measured after 10 mins by light transmission aggregometry; format: cell-free; details: time 20.0 min
# How it was run: (§1)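 Venous blood from healthy human donors, citrate-anticoagulated; undiluted platelet-rich plasma tested in an in-house 96-well plate light transmission aggregometry assay. Agonist concentration-response curves run without and with inhibitor. Values are means, n = 4.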
# Homo sapiens [2] = species on record: Homo sapiens; experiment: Inhibition of PI3Kalpha/beta/gamma/delta in human platelet rich plasma assessed as reduction in ADP-induced platelet aggregation at 5 uM preincubated for 10 mins followed by ADP addition and measured after 5 mins by light transmission aggregometry; format: cell-free; details: time 15.0 min; how it was run: as §1
# Homo sapiens [3] = species on record: Homo sapiens; experiment: Inhibition of PI3Kalpha/beta/gamma/delta in human platelet rich plasma assessed as reduction in TRAP-induced platelet aggregation at 5 uM preincubated for 10 mins followed by TRAP addition and measured after 5 mins by light transmission aggregometry; format: cell-free; details: time 15.0 min; how it was run: as §1
# Rattus norvegicus = experiment: Effect on insulin resistance in iv dosed Sprague-Dawley rat assessed as plasma concentration required to show relative HOMA index of 3; format: functional, organism-based
# [4] = target: Phosphatidylinositol 4,5-bisphosphate 3-kinase catalytic subunit alpha isoform (Homo sapiens, UniProt P42336); experiment: Inhibition of recombinant human PI3Kalpha using PIP2 as substrate preincubated for 20 mins followed by substrate and ATP addition and measured after 20 mins by biotinylated-PIP3 based alphascreen assay
# Phosphatidylinositol 4,5-bisphosphate 3-kinase catalytic subunit alpha isoform, sequence (P42336 whole entry, canonical isoform): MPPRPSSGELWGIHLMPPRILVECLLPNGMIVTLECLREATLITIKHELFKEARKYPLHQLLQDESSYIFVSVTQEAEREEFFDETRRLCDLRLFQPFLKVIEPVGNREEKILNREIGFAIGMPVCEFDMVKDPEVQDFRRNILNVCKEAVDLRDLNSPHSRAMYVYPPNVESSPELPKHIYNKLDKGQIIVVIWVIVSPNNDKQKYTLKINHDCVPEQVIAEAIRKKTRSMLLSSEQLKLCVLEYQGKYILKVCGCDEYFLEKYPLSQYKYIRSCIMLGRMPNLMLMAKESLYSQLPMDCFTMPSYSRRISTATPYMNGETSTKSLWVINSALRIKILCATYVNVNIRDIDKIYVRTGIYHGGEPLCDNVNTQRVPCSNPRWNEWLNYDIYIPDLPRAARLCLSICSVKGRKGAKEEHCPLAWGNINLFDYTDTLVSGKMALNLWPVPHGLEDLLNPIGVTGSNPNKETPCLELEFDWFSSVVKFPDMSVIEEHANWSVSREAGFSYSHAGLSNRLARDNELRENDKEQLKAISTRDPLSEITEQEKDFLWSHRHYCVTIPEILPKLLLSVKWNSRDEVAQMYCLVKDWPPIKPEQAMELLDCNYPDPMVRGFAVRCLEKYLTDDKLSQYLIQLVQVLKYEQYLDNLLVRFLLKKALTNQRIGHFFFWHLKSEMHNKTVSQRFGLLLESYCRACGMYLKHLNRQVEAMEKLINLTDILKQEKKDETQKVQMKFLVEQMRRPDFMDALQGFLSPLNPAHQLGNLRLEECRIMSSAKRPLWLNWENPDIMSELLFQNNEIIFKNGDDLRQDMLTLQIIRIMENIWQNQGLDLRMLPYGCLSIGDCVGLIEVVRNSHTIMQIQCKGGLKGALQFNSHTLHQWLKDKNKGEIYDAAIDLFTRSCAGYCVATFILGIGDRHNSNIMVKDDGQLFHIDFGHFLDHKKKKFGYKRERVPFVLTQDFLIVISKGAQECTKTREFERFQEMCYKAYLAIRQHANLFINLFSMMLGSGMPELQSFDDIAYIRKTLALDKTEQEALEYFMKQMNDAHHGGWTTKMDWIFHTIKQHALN
# [5] = target: Phosphatidylinositol 4,5-bisphosphate 3-kinase catalytic subunit beta isoform (Homo sapiens, UniProt P42338); experiment: Inhibition of recombinant human PI3Kbeta using PIP2 as substrate preincubated for 20 mins followed by substrate and ATP addition and measured after 20 mins by biotinylated-PIP3 based alphascreen assay
# Phosphatidylinositol 4,5-bisphosphate 3-kinase catalytic subunit beta isoform, sequence (P42338 whole entry, canonical isoform): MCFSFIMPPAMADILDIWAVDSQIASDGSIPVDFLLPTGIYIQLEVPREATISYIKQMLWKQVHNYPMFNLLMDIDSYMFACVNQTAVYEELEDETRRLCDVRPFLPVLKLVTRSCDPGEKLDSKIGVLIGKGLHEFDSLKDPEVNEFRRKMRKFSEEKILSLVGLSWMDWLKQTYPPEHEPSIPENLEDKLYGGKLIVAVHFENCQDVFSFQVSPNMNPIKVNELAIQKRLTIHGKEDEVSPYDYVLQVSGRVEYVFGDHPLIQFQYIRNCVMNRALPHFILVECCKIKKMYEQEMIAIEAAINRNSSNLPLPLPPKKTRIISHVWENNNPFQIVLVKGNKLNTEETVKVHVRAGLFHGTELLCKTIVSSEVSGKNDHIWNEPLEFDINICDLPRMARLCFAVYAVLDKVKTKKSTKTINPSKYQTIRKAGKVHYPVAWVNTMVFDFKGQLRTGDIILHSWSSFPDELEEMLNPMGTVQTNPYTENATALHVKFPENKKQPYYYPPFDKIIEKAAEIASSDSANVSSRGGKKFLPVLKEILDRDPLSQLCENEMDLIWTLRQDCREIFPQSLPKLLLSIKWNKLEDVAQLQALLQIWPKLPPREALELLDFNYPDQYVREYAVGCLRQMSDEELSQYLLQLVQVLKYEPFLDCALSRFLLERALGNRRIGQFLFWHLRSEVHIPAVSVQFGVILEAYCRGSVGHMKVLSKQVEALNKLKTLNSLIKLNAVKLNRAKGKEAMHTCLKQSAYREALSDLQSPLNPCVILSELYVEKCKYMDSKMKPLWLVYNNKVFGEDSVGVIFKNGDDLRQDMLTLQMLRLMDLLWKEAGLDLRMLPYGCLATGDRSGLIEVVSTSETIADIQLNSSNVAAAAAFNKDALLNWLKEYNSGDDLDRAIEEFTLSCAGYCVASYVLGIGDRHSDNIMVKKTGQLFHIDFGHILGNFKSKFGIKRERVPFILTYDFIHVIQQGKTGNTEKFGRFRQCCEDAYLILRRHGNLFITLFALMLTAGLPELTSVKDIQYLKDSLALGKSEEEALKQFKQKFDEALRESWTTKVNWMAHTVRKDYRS
SMILES,inhibition (Homo sapiens [1]),inhibition (Homo sapiens [2]),inhibition (Homo sapiens [3]),Cp (Rattus norvegicus) [µM],pIC50 [4],pIC50 [5]
COC[C@H]1OC(=O)c2coc3c2[C@@]1(C)C1=C(C3=O)[C@@H]2CCC(=O)[C@@]2(C)C[C@H]1OC(C)=O,Active,Active,Active,–,–,–
CC(=O)Nc1nc(C)c(-c2cnc(Cl)c(NS(C)(=O)=O)c2)s1,–,–,–,0.3,8.00,6.96
Cc1cc(C(C)Nc2ccccc2C(=O)O)c2nc(N3CCOCC3)cc(=O)n2c1 (stereo not given),–,–,–,30,–,–
Cc1cc(F)ccc1Oc1cccc2c(=O)cc(N3CCOCC3)[nH]c12,–,–,–,> 40,4.64,6.80
